Measured values from ChEMBL document CHEMBL4251662, “Alkyl indole-based cannabinoid type 2 receptor tools: Exploration of linker and fluorophore attachment” (Eur J Med Chem, 2018).
Active and inactive are the calls of the source. No cut-off for these calls is given here.

Legend:
Cannabinoid receptor 1 [1] = target: T1, Cannabinoid receptor 1 (Homo sapiens, UniProt P21554); assay: Agonist activity at N-terminal HA-tagged human CB1 receptor expressed in HEK293 cells transfected with YFP-Epac-RLuc assessed as decrease in forskolin-stimulated cAMP level by BRET assay relative to control; format: functional, cell-based
Outline: (§1)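 BRET cAMP biosensor read-out in HEK293 cells expressing HA-tagged human CB1 or CB2, with forskolin stimulation (5 µM). Concentration-response curves; area-under-curve values normalised to forskolin alone = 100% and basal = 0%. EC50 taken for agonists and IC50 for inverse agonists. Mean of at least three independent experiments, each point in duplicate.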

Cannabinoid receptor 2 [2] = target: T2, Cannabinoid receptor 2 (Homo sapiens, UniProt P34972); assay: Displacement of [3H]CP55,940 from N-terminal HA-tagged human CB2 receptor expressed in HEK293 cell membranes after 1 hr by microbeta scintillation counting method; settings: read-out: Ki
HEK293 [3] = assay: Effect on forskolin-stimulated cAMP level in HEK293 cells at 10 uM by BRET assay relative to control; format: ADME, cell-based; settings: human, hek293, 10 µM
Outline: (§2)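 Wild-type HEK293 cells lacking transfected receptor, tested at 10 µM and 1 µM. Forskolin-stimulated cAMP measured by BRET as a check that responses are receptor-mediated.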

Cannabinoid receptor 1 [4] = target: T1, Cannabinoid receptor 1; assay: Displacement of [3H]CP55,940 from N-terminal HA-tagged human CB1 receptor expressed in HEK293 cell membranes at 10 uM after 1 hr by microbeta scintillation counting method relative to control
Outline: (§3)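 Single-point competition screen against [3H]CP55,940 in HEK293 cells over-expressing 3HA-tagged hCB2 or hCB1. Compounds giving more than 50% displacement went on to full concentration-response curves.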

Cannabinoid receptor 2 [5] = target: T2, Cannabinoid receptor 2; assay: Inverse agonist activity at N-terminal HA-tagged human CB2 receptor expressed in HEK293 cells transfected with YFP-Epac-RLuc assessed as increase in forskolin-stimulated cAMP level by BRET assay relative to control; format: functional, cell-based; outline: as §1
HEK293 [6] = assay: Effect on forskolin-stimulated cAMP level in HEK293 cells at 1 uM by BRET assay relative to control; format: ADME, cell-based; settings: human, hek293, 1 µM; outline: as §2
Cannabinoid receptor 2 [7] = target: T2, Cannabinoid receptor 2; assay: Inverse agonist activity at N-terminal HA-tagged human CB2 receptor expressed in HEK293 cells transfected with YFP-Epac-RLuc assessed as increase in forskolin-stimulated cAMP level at 10 uM by BRET assay; format: functional, cell-based
Cannabinoid receptor 1 [8] = target: T1, Cannabinoid receptor 1; assay: Displacement of [3H]CP55,940 from N-terminal HA-tagged human CB1 receptor expressed in HEK293 cell membranes after 1 hr by microbeta scintillation counting method; settings: read-out: Ki
Cannabinoid receptor 2 [9] = target: T2, Cannabinoid receptor 2; assay: Inverse agonist activity at N-terminal HA-tagged human CB2 receptor expressed in HEK293 cells transfected with YFP-Epac-RLuc assessed as increase in forskolin-stimulated cAMP level by BRET assay; format: functional, cell-based; outline: as §1
Cannabinoid receptor 2 [10] = target: T2, Cannabinoid receptor 2; assay: Displacement of [3H]CP55,940 from N-terminal HA-tagged human CB2 receptor expressed in HEK293 cell membranes at 10 uM after 1 hr by microbeta scintillation counting method relative to control; outline: as §3
Cannabinoid receptor 1 [11] = target: T1, Cannabinoid receptor 1; assay: Agonist activity at N-terminal HA-tagged human CB1 receptor expressed in HEK293 cells transfected with YFP-Epac-RLuc assessed as decrease in forskolin-stimulated cAMP level at 10 uM by BRET assay; format: functional, cell-based
Outline: (§4)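 Single-concentration screen at 10 µM in CB receptor-expressing HEK293 cells, run with and without CP55,940 as reference agonist. Forskolin-stimulated cAMP read by BRET biosensor. A fall in cAMP is scored as agonism and a rise as inverse agonism.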

[12] = target: T3, Nicotinamide N-methyltransferase (Homo sapiens) (UniProt P40261); assay: Inhibition of NNMT (unknown origin)
T3 sequence (whole entry): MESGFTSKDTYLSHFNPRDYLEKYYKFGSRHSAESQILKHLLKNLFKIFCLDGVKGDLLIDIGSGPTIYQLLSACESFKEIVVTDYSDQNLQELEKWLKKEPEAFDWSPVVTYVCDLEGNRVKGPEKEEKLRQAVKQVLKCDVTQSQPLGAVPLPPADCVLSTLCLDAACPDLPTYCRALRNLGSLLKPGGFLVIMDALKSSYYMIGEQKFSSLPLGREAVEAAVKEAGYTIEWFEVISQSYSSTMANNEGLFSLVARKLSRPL

[13] = target: T4, Potassium voltage-gated channel subfamily KQT member 3 (Homo sapiens) (UniProt O43525); assay: Agonist activity at KCNQ3 (unknown origin)
T4 sequence (whole entry): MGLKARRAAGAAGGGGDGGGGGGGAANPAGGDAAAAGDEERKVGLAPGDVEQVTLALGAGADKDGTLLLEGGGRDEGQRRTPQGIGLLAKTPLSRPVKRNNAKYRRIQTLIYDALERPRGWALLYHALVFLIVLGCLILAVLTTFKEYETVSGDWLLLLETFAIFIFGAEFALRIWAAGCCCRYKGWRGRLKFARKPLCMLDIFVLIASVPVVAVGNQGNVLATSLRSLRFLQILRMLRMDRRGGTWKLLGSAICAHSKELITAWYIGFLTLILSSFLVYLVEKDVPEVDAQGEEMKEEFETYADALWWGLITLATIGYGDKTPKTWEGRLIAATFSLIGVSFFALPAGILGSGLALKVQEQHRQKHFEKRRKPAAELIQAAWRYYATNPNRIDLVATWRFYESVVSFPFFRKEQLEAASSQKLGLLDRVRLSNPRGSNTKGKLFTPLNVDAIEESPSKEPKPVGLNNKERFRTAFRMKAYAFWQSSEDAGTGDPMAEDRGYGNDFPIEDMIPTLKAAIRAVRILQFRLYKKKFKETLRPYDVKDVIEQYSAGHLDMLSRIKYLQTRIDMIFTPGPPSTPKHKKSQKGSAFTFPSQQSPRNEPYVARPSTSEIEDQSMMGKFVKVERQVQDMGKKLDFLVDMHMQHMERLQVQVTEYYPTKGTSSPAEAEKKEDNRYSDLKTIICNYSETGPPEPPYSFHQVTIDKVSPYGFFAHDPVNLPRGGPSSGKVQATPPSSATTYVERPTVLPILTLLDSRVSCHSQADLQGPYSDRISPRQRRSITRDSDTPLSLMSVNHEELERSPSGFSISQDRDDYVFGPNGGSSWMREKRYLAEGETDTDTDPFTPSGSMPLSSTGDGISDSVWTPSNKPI

[14] = target: Interleukin-17A (Homo sapiens) (UniProt Q16552); assay: Inhibition of IL-17 (unknown origin) assessed as disruption of IL-17 protein-protein interaction
[15] = target: Potassium voltage-gated channel subfamily KQT member 2 (Homo sapiens) (UniProt O43526); assay: Agonist activity at KCNQ2 (unknown origin)
[16] = target: Proprotein convertase subtilisin/kexin type 9 (Homo sapiens) (UniProt Q8NBP7); assay: Inhibition of PCSK9 (unknown origin)
[17] = target: T5, Free fatty acid receptor 4 (Homo sapiens) (UniProt Q5NUL3); assay: Agonist activity at GPR120 (unknown origin); format: functional
T5 sequence (whole entry): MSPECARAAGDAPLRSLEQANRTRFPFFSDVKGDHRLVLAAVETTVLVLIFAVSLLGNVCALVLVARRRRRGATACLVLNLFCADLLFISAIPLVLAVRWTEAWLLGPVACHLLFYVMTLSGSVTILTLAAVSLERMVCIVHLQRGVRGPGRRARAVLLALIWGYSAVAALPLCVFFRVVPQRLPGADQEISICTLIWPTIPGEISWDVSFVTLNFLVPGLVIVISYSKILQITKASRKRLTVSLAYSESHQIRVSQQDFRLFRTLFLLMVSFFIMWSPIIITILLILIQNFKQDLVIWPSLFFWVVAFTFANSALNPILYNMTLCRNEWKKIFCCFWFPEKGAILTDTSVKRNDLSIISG

Leishmania donovani = assay: Growth inhibition of Leishmania donovani; format: functional, organism-based
Cannabinoid receptor 2 [18] = target: T2, Cannabinoid receptor 2; assay: Agonist activity at N-terminal HA-tagged human CB2 receptor expressed in HEK293 cells transfected with YFP-Epac-RLuc assessed as decrease in forskolin-stimulated cAMP level by BRET assay relative to control; format: functional, cell-based; outline: as §1
Cannabinoid receptor 2 [19] = target: T2, Cannabinoid receptor 2; assay: Agonist activity at N-terminal HA-tagged human CB2 receptor expressed in HEK293 cells transfected with YFP-Epac-RLuc assessed as decrease in forskolin-stimulated cAMP level at 10 uM by BRET assay; format: functional, cell-based; outline: as §4
Cannabinoid receptor 2 [20] = target: T2, Cannabinoid receptor 2; assay: Agonist activity at N-terminal HA-tagged human CB2 receptor expressed in HEK293 cells transfected with YFP-Epac-RLuc assessed as decrease in forskolin-stimulated cAMP level by BRET assay; format: functional, cell-based; outline: as §1

T1 sequence (P21554 whole entry): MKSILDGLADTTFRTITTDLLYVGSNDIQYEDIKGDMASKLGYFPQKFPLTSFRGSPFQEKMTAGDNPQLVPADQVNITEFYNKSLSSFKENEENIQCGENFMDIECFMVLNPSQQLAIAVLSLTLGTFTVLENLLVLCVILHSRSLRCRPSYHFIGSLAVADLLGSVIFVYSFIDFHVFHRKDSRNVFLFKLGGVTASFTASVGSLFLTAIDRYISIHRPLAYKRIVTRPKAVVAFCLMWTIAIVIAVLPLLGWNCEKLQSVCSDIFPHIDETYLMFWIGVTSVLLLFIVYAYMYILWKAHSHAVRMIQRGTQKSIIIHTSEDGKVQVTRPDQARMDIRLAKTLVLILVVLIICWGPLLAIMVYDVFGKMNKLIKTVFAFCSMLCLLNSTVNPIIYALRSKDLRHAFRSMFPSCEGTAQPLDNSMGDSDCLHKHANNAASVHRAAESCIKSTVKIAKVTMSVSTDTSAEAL
Sequence of Proprotein convertase subtilisin/kexin type 9 (Homo sapiens) (Q8NBP7 31-152 limits assumed): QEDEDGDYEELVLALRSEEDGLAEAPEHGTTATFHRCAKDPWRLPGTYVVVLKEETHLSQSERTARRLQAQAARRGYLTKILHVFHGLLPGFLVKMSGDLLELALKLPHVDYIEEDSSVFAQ
Sequence of Proprotein convertase subtilisin/kexin type 9 (Homo sapiens) (Q8NBP7 153-692 limits assumed): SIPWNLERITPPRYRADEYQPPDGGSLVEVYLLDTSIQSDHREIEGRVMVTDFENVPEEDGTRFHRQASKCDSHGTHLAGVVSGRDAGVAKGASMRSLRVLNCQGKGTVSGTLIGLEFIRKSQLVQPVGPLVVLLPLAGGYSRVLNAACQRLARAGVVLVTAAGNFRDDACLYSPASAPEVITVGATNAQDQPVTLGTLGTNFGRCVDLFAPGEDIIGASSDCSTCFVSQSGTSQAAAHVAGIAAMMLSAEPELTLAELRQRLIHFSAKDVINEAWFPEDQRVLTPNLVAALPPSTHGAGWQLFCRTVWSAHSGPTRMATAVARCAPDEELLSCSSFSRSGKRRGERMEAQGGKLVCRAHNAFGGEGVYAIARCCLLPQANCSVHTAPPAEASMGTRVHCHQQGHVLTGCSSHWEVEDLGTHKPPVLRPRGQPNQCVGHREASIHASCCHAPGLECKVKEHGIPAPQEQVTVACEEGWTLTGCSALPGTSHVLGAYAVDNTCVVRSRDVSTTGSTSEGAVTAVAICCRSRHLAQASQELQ
T2 sequence (P34972 whole entry): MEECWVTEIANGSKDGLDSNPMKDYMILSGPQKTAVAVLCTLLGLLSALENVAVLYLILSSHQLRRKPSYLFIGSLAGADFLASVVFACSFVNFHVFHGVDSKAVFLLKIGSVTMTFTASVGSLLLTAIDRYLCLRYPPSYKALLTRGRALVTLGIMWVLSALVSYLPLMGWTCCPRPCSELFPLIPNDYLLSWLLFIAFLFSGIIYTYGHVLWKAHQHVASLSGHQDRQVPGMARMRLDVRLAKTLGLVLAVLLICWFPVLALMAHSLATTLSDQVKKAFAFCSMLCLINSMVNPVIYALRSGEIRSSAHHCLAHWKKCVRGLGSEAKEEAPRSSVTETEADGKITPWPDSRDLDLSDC
Sequence of Potassium voltage-gated channel subfamily KQT member 2 (Homo sapiens) (O43526 whole entry): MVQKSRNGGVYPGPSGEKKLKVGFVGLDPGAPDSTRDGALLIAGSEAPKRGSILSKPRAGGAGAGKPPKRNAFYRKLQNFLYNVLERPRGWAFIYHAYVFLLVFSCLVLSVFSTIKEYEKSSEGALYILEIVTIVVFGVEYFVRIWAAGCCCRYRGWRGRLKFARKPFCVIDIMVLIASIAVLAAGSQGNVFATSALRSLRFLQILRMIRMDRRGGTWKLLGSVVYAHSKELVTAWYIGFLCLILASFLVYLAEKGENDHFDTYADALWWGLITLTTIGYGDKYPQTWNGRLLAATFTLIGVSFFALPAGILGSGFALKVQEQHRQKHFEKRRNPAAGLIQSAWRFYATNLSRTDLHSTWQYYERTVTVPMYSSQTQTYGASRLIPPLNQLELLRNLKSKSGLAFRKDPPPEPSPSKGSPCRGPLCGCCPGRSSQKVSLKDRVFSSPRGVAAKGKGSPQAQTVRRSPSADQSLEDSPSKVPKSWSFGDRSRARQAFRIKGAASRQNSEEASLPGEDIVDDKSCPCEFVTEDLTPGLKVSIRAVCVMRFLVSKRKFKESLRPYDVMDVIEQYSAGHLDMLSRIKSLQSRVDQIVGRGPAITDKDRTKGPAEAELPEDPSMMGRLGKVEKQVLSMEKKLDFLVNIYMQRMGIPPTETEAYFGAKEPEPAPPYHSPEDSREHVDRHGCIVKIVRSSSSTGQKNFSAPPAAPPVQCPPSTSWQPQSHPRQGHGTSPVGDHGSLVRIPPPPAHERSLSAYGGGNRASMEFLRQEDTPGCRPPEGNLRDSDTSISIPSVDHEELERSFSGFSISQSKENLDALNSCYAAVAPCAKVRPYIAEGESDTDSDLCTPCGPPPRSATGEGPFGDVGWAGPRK
Sequence of Interleukin-17A (Homo sapiens) (Q16552 whole entry): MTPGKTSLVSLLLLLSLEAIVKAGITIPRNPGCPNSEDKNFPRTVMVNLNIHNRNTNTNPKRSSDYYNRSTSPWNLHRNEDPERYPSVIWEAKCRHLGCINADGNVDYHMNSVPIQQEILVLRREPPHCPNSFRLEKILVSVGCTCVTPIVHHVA

SMILES | Emax (Cannabinoid receptor 1 [1]) | Ki (Cannabinoid receptor 2 [2]) | Activity (HEK293 [3]) | inhibition (Cannabinoid receptor 1 [4]) | Activity (HEK293 [6]) | Ki (Cannabinoid receptor 1 [8]) | inhibition (Cannabinoid receptor 2 [10]) | Activity (Cannabinoid receptor 1 [11]) | inhibition [12] | Activity [13] | inhibition [14] | Activity [15] | inhibition [16] | Activity [17] | growth inhibition (GI) (Leishmania donovani) | Emax (Cannabinoid receptor 2 [18]) | Activity (Cannabinoid receptor 2 [19]) | EC50 (Cannabinoid receptor 2 [20]) | further results
COc1ccc(C(=O)c2cn(CC3CCOCC3)c3c(OCCCCC(=O)O)cccc23)cc1 | 82.5% | 1310 nM | 129.1% | > 50% | 105.6% | > 10000 nM | > 50% | Active | – | – | – | – | – | – | – | – | – | – | Emax (Cannabinoid receptor 2 [5]): 124%; Activity (Cannabinoid receptor 2 [7]): Active; IC50 (Cannabinoid receptor 2 [9]): > 10000 nM
O=C(c1cccc2ccccc12)c1cn(CC2CCOCC2)c2ccc(OCc3ccccc3)cc12 | – | – | – | – | – | – | – | – | inactive | inactive | inactive | inactive | inactive | inactive | inactive | – | – | – | –
COc1ccc(C(=O)c2cn(CCN3CCOCC3)c3ccc(O)cc23)cc1 | 70.4% | 747 nM | 105.2% | > 50% | 101.9% | > 10000 nM | > 50% | Active | – | – | – | – | – | – | – | 67.5% | Active | 5.4 nM | –
COc1ccc(C(=O)c2cn(CC3CCOCC3)c3ccc(OCc4ccccc4)cc23)cc1 | – | – | – | – | – | – | – | – | inactive | inactive | inactive | inactive | inactive | inactive | inactive | – | – | – | –
COc1ccc(C(=O)c2cn(CC3CCOCC3)c3c(OCCCCCCNC(C)=O)cccc23)cc1 | 74.3% | 1970 nM | 128% | > 50% | 114.8% | 3920 nM | > 50% | Active | – | – | – | – | – | – | – | – | – | – | Emax (Cannabinoid receptor 2 [5]): 151%; Activity (Cannabinoid receptor 2 [7]): Active; IC50 (Cannabinoid receptor 2 [9]): > 10000 nM
COc1ccc(C(=O)c2cn(CC3CCOC3)c3ccc(OCc4ccccc4)cc23)cc1 (centres undefined) | – | – | – | – | – | – | – | – | inactive | inactive | inactive | inactive | inactive | inactive | inactive | – | – | – | –
O=C(c1cccc2ccccc12)c1cn(CCN2CCOCC2)c2ccc(O)cc12 | 54.6% | 169 nM | 118.7% | > 50% | 101.9% | 2840 nM | > 50% | Active | – | – | – | – | – | – | – | 77.4% | Active | 8.7 nM | –
COC(=O)CCCCOc1cccc2c(C(=O)c3ccc(OC)cc3)cn(CC3CCOCC3)c12 | 77.8% | 201 nM | 160.6% | > 50% | 124.3% | 1580 nM | > 50% | Active | – | – | – | – | – | – | – | – | – | – | Emax (Cannabinoid receptor 2 [5]): 166%; Activity (Cannabinoid receptor 2 [7]): Active; IC50 (Cannabinoid receptor 2 [9]): > 10000 nM
O=C(c1cn(CCN2CCOCC2)c2ccc(O)cc12)C1CCCCC1 | 74.3% | 895 nM | 105.1% | > 50% | 105.9% | > 10000 nM | > 50% | Active | – | – | – | – | – | – | – | 74.1% | Active | 18.6 nM | –
COc1ccc(C(=O)c2cn(CC3CCOCC3)c3ccc(OCC(=O)O)cc23)cc1 | 60.4% | 1660 nM | 100.1% | > 50% | 98.8% | > 10000 nM | > 50% | Active | – | – | – | – | – | – | – | 57.4% | Active | 70.2 nM | –
COc1ccc(C(=O)c2cn(CC3CCOCC3)c3c(OCC(=O)O)cccc23)cc1 | 80.5% | 582 nM | 102.8% | > 50% | 104.5% | > 10000 nM | > 50% | Active | – | – | – | – | – | – | – | 84.9% | Active | > 10000 nM | –
COc1ccc(C(=O)c2cn(CC3CCOCC3)c3c(OCc4ccccc4)cccc23)cc1 | – | – | – | – | – | – | – | – | inactive | inactive | inactive | inactive | inactive | inactive | inactive | – | – | – | –
O=C(c1cccc2ccccc12)c1cn(CC2CCOCC2)c2ccc(O)cc12 | 52.4% | 275 nM | 108.1% | > 50% | 95% | 824 nM | > 50% | Active | inactive | inactive | inactive | inactive | inactive | inactive | inactive | 64.4% | Active | 14.7 nM | –
